From publication PMC11792500 (RSC Advances, 2025)
Where two headings read alike, the source gives them in different places.

How the values were obtained:
[1] = test system: HCT-116 (colon cancer); assay: MTT cytotoxicity assay, HCT-116 colon cancer cells; assay type: cell-based, human; conditions: read-out: IC50 against HCT-116
Procedure, shortened: (§1)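 Cells (HCT116 or normal dermal fibroblasts) were obtained from ATCC, seeded per doubling time, and grown in RPMI at 37 °C, humidified 5% CO₂. After 48 h exposure to increasing test compound concentrations, MTT at 5 mg ml⁻¹ working concentration was added for 3 h in the dark, followed by DMSO solubilisation with shaking. OD was read at 570/630 nm, viability expressed as treated/untreated × 100, and IC50 ±SD reported from duplicate wells, ≥3 independent runs.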

[2] = test system: A549 (lung cancer); assay: MTT cytotoxicity assay, A549 lung cancer cells; assay type: cell-based, human; conditions: for IC50: read-out: IC50 against A549; for lipophilic efficiency (LLE): from cytotoxicity IC50 at A549, DataWarrior
Procedure, shortened: (§2)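 Cells from ATCC, seeded at densities set by doubling time and kept in RPMI at 37 °C, 5% CO₂. They were exposed to increasing concentrations for 48 h. MTT at 5 mg ml⁻¹ working concentration was added for 3 h in the dark, and crystals were dissolved in DMSO. […] LLE was estimated from these IC50 values and compound physicochemical properties.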

[3] = test system: normal dermal fibroblast cells; assay: MTT cytotoxicity assay, normal fibroblasts; assay type: cell-based; conditions: 48 h, read-out: IC50 against normal fibroblasts
Procedure, shortened: as §1

[4] = test system: T47-D (breast cancer); assay: MTT cytotoxicity assay, T47-D breast cancer cells; assay type: cell-based, human; conditions: for IC50: read-out: IC50 against T47-D, MTT, 48 h treatment, ±SD, n = 9; for lipophilic efficiency (LLE): from cytotoxicity IC50 at T47-D (printed H47-D), DataWarrior
Procedure, shortened: as §2

[5] = test system: A549 cell migration; assay: Wound healing; assay type: cell-based, human; conditions: A549 cells, 24 h, control 0%; for inhibition of cell migration at IC50: compound at IC50 concentration; for inhibition of cell migration at Sub IC50: compound at sub-IC50 concentration
Procedure, shortened: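 A549 cells were seeded at 35 000 per culture insert and grown 24 h. Proliferation was blocked with 10 μg ml⁻¹ mitomycin C for 2 h, then cells were washed three times. Cells were exposed to two test concentrations (full and sub-level) and the wound imaged at 0 and 24 h. Wound width was measured, and migration inhibition expressed against the untreated control (0%).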

[6] = biological target: EGFR kinase (Homo sapiens, UniProt P00533); assay: EGFR kinase inhibition; assay type: biochemical; conditions: three independent replicates
[7] = MTT, 48 h treatment, ±SD, n = 9

EGFR kinase, sequence (P00533 25-1210): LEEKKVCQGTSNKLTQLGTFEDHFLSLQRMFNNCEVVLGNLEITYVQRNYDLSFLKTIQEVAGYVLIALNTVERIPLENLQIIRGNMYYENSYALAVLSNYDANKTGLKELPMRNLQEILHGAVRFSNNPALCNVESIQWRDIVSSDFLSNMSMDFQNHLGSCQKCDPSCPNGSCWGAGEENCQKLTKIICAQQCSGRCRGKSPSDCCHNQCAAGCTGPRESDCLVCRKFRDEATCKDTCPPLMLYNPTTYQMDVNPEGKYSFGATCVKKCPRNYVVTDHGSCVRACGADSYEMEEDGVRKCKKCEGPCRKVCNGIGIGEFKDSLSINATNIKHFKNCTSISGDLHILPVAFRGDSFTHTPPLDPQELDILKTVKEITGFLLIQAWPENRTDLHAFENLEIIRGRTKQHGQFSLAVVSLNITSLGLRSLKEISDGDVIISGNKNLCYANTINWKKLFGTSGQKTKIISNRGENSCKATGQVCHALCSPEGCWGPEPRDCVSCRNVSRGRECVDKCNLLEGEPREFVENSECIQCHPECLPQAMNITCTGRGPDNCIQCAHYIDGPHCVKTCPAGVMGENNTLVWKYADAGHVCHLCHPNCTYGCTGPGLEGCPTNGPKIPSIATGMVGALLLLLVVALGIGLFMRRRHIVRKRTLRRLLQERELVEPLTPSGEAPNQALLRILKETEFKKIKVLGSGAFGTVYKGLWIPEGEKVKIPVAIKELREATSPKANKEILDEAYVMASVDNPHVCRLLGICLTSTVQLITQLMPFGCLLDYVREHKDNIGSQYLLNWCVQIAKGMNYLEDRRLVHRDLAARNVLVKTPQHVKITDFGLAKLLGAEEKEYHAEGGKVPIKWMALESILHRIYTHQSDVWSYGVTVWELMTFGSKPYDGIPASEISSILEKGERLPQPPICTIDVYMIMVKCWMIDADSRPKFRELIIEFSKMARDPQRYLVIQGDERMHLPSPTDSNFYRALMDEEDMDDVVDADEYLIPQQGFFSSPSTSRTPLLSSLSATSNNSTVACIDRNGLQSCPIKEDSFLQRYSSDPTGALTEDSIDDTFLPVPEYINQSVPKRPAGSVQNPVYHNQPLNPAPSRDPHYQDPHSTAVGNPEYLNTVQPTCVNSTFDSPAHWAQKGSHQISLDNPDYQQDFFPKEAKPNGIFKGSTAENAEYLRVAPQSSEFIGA

Structure (SMILES)	IC50 ([1]; Homo sapiens, HCT-116, 48 h) [µM]	IC50 ([2]; Homo sapiens, A549, 48 h) [µM]	IC50 [3] [µM]	also measured
O=c1[nH]cc(F)c(=O)[nH]1 [5-FU, reference compound]				IC50 [1, 7]: 11 ± 0.7 µM
C#CCOc1ccc(/C=N\NC(=O)c2ccccc2)cc1 [7a, (Z)-N′-(4-(prop-2-yn-1-yloxy)benzylidene)benzohydrazide]	237 ± 6	200 ± 4	> 500	
C#CCOc1ccc(/C=N\Nc2ccc([N+](=O)[O-])cc2[N+](=O)[O-])cc1 [7c, (Z)-1-(2,4-dinitrophenyl)-2-(4-(prop-2-yn-1-yloxy)benzylidene)hydrazine]	209 ± 5	156 ± 4	> 500	
C#CCOc1ccc(/C=N\NC(N)=S)cc1 [7d, (Z)-2-(4-(prop-2-yn-1-yloxy)benzylidene)hydrazine-1-carbothioamide]	261 ± 6	128 ± 5	> 500	
O=C(Cn1cc(COc2ccc(/C=N/NC(=O)c3ccccc3)cc2)nn1)Nc1nc2ccccc2s1 [8a, (E)-N-(benzo[d]thiazol-2-yl)-2-(4-((4-((2-benzoylhydrazono)-methyl)phenoxy)methyl)-1H-1,2,3-triazol-1-yl)acetamide]	84 ± 3	18 ± 1	> 500	IC50 [4]: 17 ± 1 µM; inhibition of cell migration at IC50 [5]: 92.4%; inhibition of cell migration at Sub IC50 [5]: 44.8%; % of EGFR inhibition [6]: 98.5 ± 3.1%
Cc1ccc2nc(NC(=O)Cn3cc(COc4ccc(/C=N/NC(=O)c5ccccc5)cc4)nn3)sc2c1 [8b, (E)-2-(4-((4-((2-benzoylhydrazono)methyl)phenoxy)methyl)-1H-1,2,3-triazol-1-yl)-N-(6-methylbenzo[d]thiazol-2-yl)acetamide]	94 ± 1	21 ± 1	> 500	IC50 [4]: 13 ± 1 µM; inhibition of cell migration at IC50 [5]: 78.9%; inhibition of cell migration at Sub IC50 [5]: 49.8%; % of EGFR inhibition [6]: 96.8 ± 2.1%
CS(=O)(=O)c1ccc2nc(NC(=O)Cn3cc(COc4ccc(/C=N/NC(=O)c5ccccc5)cc4)nn3)sc2c1 [8c, (E)-2-(4-((4-((2-benzoylhydrazono)methyl)phenoxy)methyl)-1H-1,2,3-triazol-1-yl)-N-(6-(methylsulfonyl)benzo[d]thiazol-2-yl)acetamide]	48 ± 2	25 ± 1	> 500	lipophilic efficiency (LLE) [4]: 1.93; lipophilic efficiency (LLE) [2]: 1.84; % of EGFR inhibition [6]: 92.3 ± 3.1%
O=C(Cn1cc(COc2ccc(/C=N/NC(=O)c3ccncc3)cc2)nn1)Nc1nc2ccccc2s1 [8d, (E)-N-(benzo[d]thiazol-2-yl)-2-(4-((4-((2-isonicotinoylhydrazono)methyl)phenoxy)methyl)-1H-1,2,3-triazol-1-yl)acetamide]	100 ± 2	38 ± 2	> 500	
Cc1ccc2nc(NC(=O)Cn3cc(COc4ccc(/C=N/NC(=O)c5ccncc5)cc4)nn3)sc2c1 [8e, (E)-2-(4-((4-((2-isonicotinoylhydrazono)methyl)phenoxy)methyl)-1H-1,2,3-triazol-1-yl)-N-(6-methylbenzo[d]thiazol-2-yl)acetamide]	207 ± 5	92 ± 2	> 500	
CS(=O)(=O)c1ccc2nc(NC(=O)Cn3cc(COc4ccc(/C=N/NC(=O)c5ccncc5)cc4)nn3)sc2c1 [8f, (E)-2-(4-((4-((2-isonicotinoylhydrazono)methyl)phenoxy)methyl)-1H-1,2,3-triazol-1-yl)-N-(6-(methylsulfonyl)benzo[d]thiazol-2-yl)acetamide]	149 ± 3	38 ± 2	> 500	lipophilic efficiency (LLE) [4]: 2.58; lipophilic efficiency (LLE) [2]: 2.66
O=C(Cn1cc(COc2ccc(/C=N\Nc3ccc([N+](=O)[O-])cc3[N+](=O)[O-])cc2)nn1)Nc1nc2ccccc2s1 [8g, (Z)-N-(benzo[d]thiazol-2-yl)-2-(4-((4-((2-(2,4-dinitrophenyl)hydrazono)methyl)phenoxy)methyl)-1H-1,2,3-triazol-1-yl)acetamide]	109 ± 3	103 ± 5	> 500	
CS(=O)(=O)c1ccc2nc(NC(=O)Cn3cc(COc4ccc(/C=N\Nc5ccc([N+](=O)[O-])cc5[N+](=O)[O-])cc4)nn3)sc2c1 [8i, (Z)-2-(4-((4-((2-(2,4-dinitrophenyl)hydrazono)methyl)phenoxy)methyl)-1H-1,2,3-triazol-1-yl)-N-(6-(methylsulfonyl)benzo[d]thiazol-2-yl)acetamide]	162 ± 5	89 ± 4	> 500	lipophilic efficiency (LLE) [4]: 1.52; lipophilic efficiency (LLE) [2]: 1.50
NC(=S)N/N=C\c1ccc(OCc2cn(CC(=O)Nc3nc4ccccc4s3)nn2)cc1 [8j, (Z)-N-(benzo[d]thiazol-2-yl)-2-(4-((4-((2-carbamothioylhydrazono)methyl)phenoxy)methyl)-1H-1,2,3-triazol-1-yl)acetamide]	190 ± 4	63 ± 2	> 500	lipophilic efficiency (LLE) [4]: 1.81; lipophilic efficiency (LLE) [2]: 1.82
Cc1ccc2nc(NC(=O)Cn3cc(COc4ccc(/C=N\NC(N)=S)cc4)nn3)sc2c1 [8k, (Z)-2-(4-((4-((2-carbamothioylhydrazono)methyl)phenoxy)methyl)-1H-1,2,3-triazol-1-yl)-N-(6-methylbenzo[d]thiazol-2-yl)acetamide]	170 ± 7	138 ± 4	> 500	
CS(=O)(=O)c1ccc2nc(NC(=O)Cn3cc(COc4ccc(/C=N\NC(N)=S)cc4)nn3)sc2c1 [8l, (Z)-2-(4-((4-((2-carbamothioylhydrazono)methyl)phenoxy)methyl)-1H-1,2,3-triazol-1-yl)-N-(6-(methylsulfonyl)benzo[d]thiazol-2-yl)acetamide]	180 ± 4	142 ± 3	> 500	
N.N.[Cl][Pt][Cl] [Cisplatin, reference compound]				IC50 [2, 7]: 22 ± 1 µM
